Experimental data from ChEMBL document CHEMBL5705906 (Nat Commun, 2017).
The source made the active and inactive calls. No cut-off for these calls is given here.

How the values were obtained:
[1] = Cytotoxicity against mouse Ba/F3 EGFR-Del19/T790M/C797S cells assessed as inhibition of cell viability incubated for 72 hrs by CellTiter-Glo assay; format: functional, cell-based
BaF3 [2] = test: Inhibition of EGFR-C797S/T790M/del19 mutant in mouse BaF3 cells assessed as reduction in EGFR phosphorylation incubated for 6 hrs by Western blotting analysis; format: cell-based
BaF3 [3] = test: Inhibition of EGFR-C797S/T790M/del19 mutant in mouse BaF3 cells assessed as reduction in Akt phosphorylation incubated for 6 hrs by Western blotting analysis; format: cell-based
BaF3 [4] = test: Inhibition of EGFR-C797S/T790M/del19 mutant in mouse BaF3 cells assessed as reduction in ERK phosphorylation incubated for 6 hrs by Western blotting analysis; format: cell-based
BaF3 [5] = test: Inhibition of EGFR-C797S/T790M/del19 mutant in mouse BaF3 cells assessed as reduction in S6 phosphorylation incubated for 6 hrs by Western blotting analysis; format: cell-based
Summary of the method: (§1)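 Ba/F3 cells carrying the stated EGFR mutant were made IL-3-independent after 1 week of 7 µM blasticidin selection. They were grown in low-glucose DMEM with 10% FBS and exposed to inhibitor for 6 h. Cells were washed in cold PBS, lysed in SDS buffer (100 mM Tris, 1% SDS, 10% glycerol) and boiled 5 min. Protein was measured by BCA, run on SDS-PAGE, transferred to PVDF, blocked in 5% BSA or milk/TBS-T, and immunoblotted.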

BaF3 [6] = test: Inhibition of EGFR-T790M/del19 mutant in mouse BaF3 cells assessed as inhibition of EGFR phosphorylation at 10 to 1000 nM incubated for 6 hrs by Western blotting analysis; format: cell-based; details: dose 10-1000 nM; summary of the method: as §1
BaF3 [7] = format: cell-based; details: Mus musculus, dose 10-1000 nM, time 6.0 hrs
BaF3 [8] = test: Inhibition of EGFR-del19 mutant in mouse BaF3 cells assessed as inhibition of Akt phosphorylation at 10 to 1000 nM incubated for 6 hrs by Western blotting analysis; format: cell-based; details: dose 10-1000 nM; summary of the method: as §1
BaF3 [9] = test: Inhibition of EGFR-del19 mutant in mouse BaF3 cells assessed as inhibition of ERK phosphorylation at 10 to 1000 nM incubated for 6 hrs by Western blotting analysis; format: cell-based; details: dose 10-1000 nM; summary of the method: as §1
BaF3 [10] = test: Inhibition of EGFR-del19 mutant in mouse BaF3 cells assessed as inhibition of S6 phosphorylation at 10 to 1000 nM incubated for 6 hrs by Western blotting analysis; format: cell-based; details: dose 10-1000 nM; summary of the method: as §1
BaF3 [11] = test: Inhibition of EGFR-T790M/del19 mutant in mouse BaF3 cells assessed as inhibition of Akt phosphorylation at 10 to 1000 nM incubated for 6 hrs by Western blotting analysis; format: cell-based; details: dose 10-1000 nM; summary of the method: as §1
BaF3 [12] = test: Inhibition of EGFR-T790M/del19 mutant in mouse BaF3 cells assessed as inhibition of ERK phosphorylation at 10 to 1000 nM incubated for 6 hrs by Western blotting analysis; format: cell-based; details: dose 10-1000 nM; summary of the method: as §1
BaF3 [13] = test: Inhibition of EGFR-T790M/del19 mutant in mouse BaF3 cells assessed as inhibition of S6 phosphorylation at 10 to 1000 nM incubated for 6 hrs by Western blotting analysis; format: cell-based; details: dose 10-1000 nM; summary of the method: as §1
BaF3 [14] = format: cell-based; details: Mus musculus, dose 10-1000 nM, time 6.0 hrs; remark: listed apart in the source
BaF3 [15] = format: cell-based; details: Mus musculus, dose 10-1000 nM, time 6.0 hrs; remark: listed apart in the source
BaF3 [16] = format: cell-based; details: Mus musculus, dose 10-1000 nM, time 6.0 hrs; remark: listed apart in the source
BaF3 [17] = test: Inhibition of EGFR-C797S/T790M/L858R mutant in mouse BaF3 cells assessed as inhibition of EGFR phosphorylation at 10 to 1000 nM incubated for 6 hrs by Western blotting analysis; format: cell-based; details: dose 10-1000 nM
Summary of the method: (§2)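 Ba/F3 cells expressing EGFR-L858R-series mutants treated with inhibitors for 6 h. SDS lysates quantified by BCA, run on SDS-PAGE and blotted to PVDF. Probed for phospho-EGFR (Tyr1068), total EGFR and downstream phospho-proteins.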

BaF3 [18] = test: Inhibition of EGFR-C797S/T790M/L858R mutant expressed in mouse BaF3 cells assessed as inhibition of Akt phosphorylation at 10 to 1000 nM incubated for 6 hrs by Western blotting analysis; format: cell-based; details: dose 10-1000 nM; summary of the method: as §2
BaF3 [19] = test: Inhibition of EGFR-C797S/T790M/L858R mutant expressed in mouse BaF3 cells assessed as inhibition of ERK phosphorylation at 10 to 1000 nM incubated for 6 hrs by Western blotting analysis; format: cell-based; details: dose 10-1000 nM; summary of the method: as §2
BaF3 [20] = test: Inhibition of EGFR-C797S/T790M/L858R mutant in mouse BaF3 cells assessed as inhibition of S6 phosphorylation at 10 to 1000 nM incubated for 6 hrs by Western blotting analysis; format: cell-based; details: dose 10-1000 nM; summary of the method: as §2
PC-9 [21] = test: Inhibition of EGFR T790M/del19 mutant in human PC-9 cells assessed as reduction in EGFR phosphorylation at 10 to 1000 nM by Western blotting analysis; format: cell-based; details: dose 10-1000 nM
PC-9 [22] = test: Inhibition of EGFR T790M/del19 mutant in human PC-9 cells assessed as reduction in Akt phosphorylation at 10 to 1000 nM by Western blotting analysis; format: cell-based; details: dose 10-1000 nM
PC-9 [23] = test: Inhibition of EGFR T790M/del19 mutant in human PC-9 cells assessed as reduction in ERK phosphorylation at 10 to 1000 nM by Western blotting analysis; format: cell-based; details: dose 10-1000 nM
PC-9 [24] = test: Inhibition of EGFR T790M/del19 mutant in human PC-9 cells assessed as reduction in S6 phosphorylation at 10 to 1000 nM by Western blotting analysis; format: cell-based; details: dose 10-1000 nM
[25] = Cytotoxicity against mouse Ba/F3 EGFR-Del19/T790M/C797S cells assessed as inhibition of cell viability by measuring fold change at 30 nM incubated for 72 hrs in presence of cetuximab by CellTiter-Glo assay relative to AP26113-analog alone; format: functional
[26] = test system: Epidermal growth factor receptor (Homo sapiens), P00533 [UNDEFINED MUTATION]; details: PC-9, dose 10-1000 nM
[27] = test system: Epidermal growth factor receptor (Homo sapiens), P00533 [UNDEFINED MUTATION]; details: PC-9, dose 10-1000 nM; remark: listed apart in the source
[28] = test system: Epidermal growth factor receptor (Homo sapiens), P00533 [UNDEFINED MUTATION]; details: PC-9, dose 10-1000 nM; remark: listed apart in the source
[29] = test system: Epidermal growth factor receptor (Homo sapiens), P00533 [UNDEFINED MUTATION]; details: PC-9, dose 10-1000 nM; remark: listed apart in the source
[30] = test system: Epidermal growth factor receptor (Homo sapiens), P00533 [UNDEFINED MUTATION]; details: MGH121, dose 10-1000 nM
[31] = test system: Epidermal growth factor receptor (Homo sapiens), P00533 [UNDEFINED MUTATION]; details: MGH121, dose 10-1000 nM; remark: listed apart in the source
[32] = test system: Epidermal growth factor receptor (Homo sapiens), P00533 [UNDEFINED MUTATION]; details: MGH121, dose 10-1000 nM; remark: listed apart in the source
[33] = test system: Epidermal growth factor receptor (Homo sapiens), P00533 [UNDEFINED MUTATION]; details: MGH121, dose 10-1000 nM; remark: listed apart in the source
[34] = test system: Epidermal growth factor receptor (Homo sapiens), P00533 [UNDEFINED MUTATION]; details: PC-9, dose 10-1000 nM; remark: listed apart in the source
[35] = test system: Epidermal growth factor receptor (Homo sapiens), P00533 [UNDEFINED MUTATION]; details: PC-9, dose 10-1000 nM; remark: listed apart in the source
[36] = test system: Epidermal growth factor receptor (Homo sapiens), P00533 [UNDEFINED MUTATION]; details: PC-9, dose 10-1000 nM; remark: listed apart in the source
[37] = test system: Epidermal growth factor receptor (Homo sapiens), P00533 [UNDEFINED MUTATION]; details: PC-9, dose 10-1000 nM; remark: listed apart in the source

Sequence of Epidermal growth factor receptor (Homo sapiens), P00533 [UNDEFINED MUTATION] (P00533 whole entry, looked up, change not shown): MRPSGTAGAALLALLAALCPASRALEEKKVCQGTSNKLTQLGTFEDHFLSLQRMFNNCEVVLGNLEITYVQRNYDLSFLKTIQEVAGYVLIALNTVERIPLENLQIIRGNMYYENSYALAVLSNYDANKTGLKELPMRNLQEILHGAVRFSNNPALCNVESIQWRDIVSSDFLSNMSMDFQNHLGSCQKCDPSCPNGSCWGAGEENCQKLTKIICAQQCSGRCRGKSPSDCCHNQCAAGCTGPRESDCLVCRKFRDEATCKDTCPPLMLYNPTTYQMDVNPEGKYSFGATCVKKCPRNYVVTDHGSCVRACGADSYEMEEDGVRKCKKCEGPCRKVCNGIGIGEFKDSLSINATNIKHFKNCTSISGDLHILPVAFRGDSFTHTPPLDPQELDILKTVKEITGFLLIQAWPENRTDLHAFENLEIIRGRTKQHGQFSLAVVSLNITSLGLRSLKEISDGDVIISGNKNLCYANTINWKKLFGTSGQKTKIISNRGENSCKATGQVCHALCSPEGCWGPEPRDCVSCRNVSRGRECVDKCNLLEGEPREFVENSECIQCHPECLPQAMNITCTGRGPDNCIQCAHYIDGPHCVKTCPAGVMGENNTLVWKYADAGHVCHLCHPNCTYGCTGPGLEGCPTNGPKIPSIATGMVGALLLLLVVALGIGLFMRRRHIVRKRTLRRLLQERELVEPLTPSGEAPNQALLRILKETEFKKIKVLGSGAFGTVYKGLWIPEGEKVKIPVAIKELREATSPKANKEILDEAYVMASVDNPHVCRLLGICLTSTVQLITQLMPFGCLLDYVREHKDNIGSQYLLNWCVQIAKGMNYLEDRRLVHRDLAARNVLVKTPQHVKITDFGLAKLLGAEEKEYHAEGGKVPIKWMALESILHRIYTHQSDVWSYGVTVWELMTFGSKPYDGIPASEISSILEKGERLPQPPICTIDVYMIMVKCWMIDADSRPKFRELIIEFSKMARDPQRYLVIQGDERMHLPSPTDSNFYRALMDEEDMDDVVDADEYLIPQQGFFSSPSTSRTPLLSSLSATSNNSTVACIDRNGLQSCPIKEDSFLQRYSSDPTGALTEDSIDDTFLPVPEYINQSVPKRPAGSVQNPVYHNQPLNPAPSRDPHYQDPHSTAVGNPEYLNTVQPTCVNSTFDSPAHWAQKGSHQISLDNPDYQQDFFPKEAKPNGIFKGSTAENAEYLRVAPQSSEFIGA

Question: For COc1cc(N2CCC(N(C)C)CC2)ccc1Nc1ncc(Cl)c(Nc2ccccc2P(C)(C)=O)n1, which IC50 [1] is on record?
Answer: The IC50 was 59.1 nM.

Question: What about the inhibition (BaF3 [2]) of the same molecule?
Answer: The inhibition was “Active”.

Question: And the inhibition (BaF3 [3])?
Answer: The inhibition was “Active”.

Question: And the inhibition (BaF3 [4])?
Answer: Its inhibition is “Active”.

Question: What about the inhibition (BaF3 [5]) of the same molecule?
Answer: The inhibition was “Active”.

Question: What about the inhibition (BaF3 [6]) of the same molecule?
Answer: The inhibition was “Active”.

Question: What about the inhibition (BaF3 [7]) of the same molecule?
Answer: The inhibition was “Active”.

Question: And the inhibition (BaF3 [8])?
Answer: The inhibition was “Active”.

Question: What about the inhibition (BaF3 [9]) of the same molecule?
Answer: Its inhibition is “Active”.

Question: What about the inhibition (BaF3 [10]) of the same molecule?
Answer: The inhibition was “Active”.

Question: What about the inhibition (BaF3 [11]) of the same molecule?
Answer: The inhibition was “Active”.

Question: And the inhibition (BaF3 [12])?
Answer: Its inhibition is “Active”.

Question: What about the inhibition (BaF3 [13]) of the same molecule?
Answer: Its inhibition is “Active”.

Question: What about the inhibition (BaF3 [14]) of the same molecule?
Answer: The inhibition was “Active”.

Question: And the inhibition (BaF3 [15])?
Answer: The inhibition was “Active”.

Question: What about the inhibition (BaF3 [16]) of the same molecule?
Answer: Its inhibition is “Active”.

Question: What about the inhibition (BaF3 [17]) of the same molecule?
Answer: The inhibition was “Active”.

Question: What about the inhibition (BaF3 [18]) of the same molecule?
Answer: The inhibition was “Active”.

Question: What about the inhibition (BaF3 [19]) of the same molecule?
Answer: The inhibition was “Active”.

Question: What about the inhibition (BaF3 [20]) of the same molecule?
Answer: The inhibition was “Active”.

Question: And the inhibition (PC-9 [21])?
Answer: The inhibition was “Active”.

Question: What about the inhibition (PC-9 [22]) of the same molecule?
Answer: Its inhibition is “Active”.

Question: What about the inhibition (PC-9 [23]) of the same molecule?
Answer: Its inhibition is “Active”.

Question: What about the inhibition (PC-9 [24]) of the same molecule?
Answer: The inhibition was “Active”.

Question: And the “fold change (FC)” value [25]?
Answer: The value was ~3.

Question: What about the inhibition [26] of the same molecule?
Answer: Its inhibition is “Active”.

Question: And the inhibition [27]?
Answer: The inhibition was “Active”.

Question: And the inhibition [28]?
Answer: The inhibition was “Active”.

Question: What about the inhibition [29] of the same molecule?
Answer: The inhibition was “Active”.

Question: And the inhibition [30]?
Answer: The inhibition was “Active”.

Question: What about the inhibition [31] of the same molecule?
Answer: The inhibition was “Active”.

Question: And the inhibition [32]?
Answer: Its inhibition is “Active”.

Question: And the inhibition [33]?
Answer: Its inhibition is “Active”.

Question: What about the inhibition [34] of the same molecule?
Answer: The inhibition was “Active”.

Question: What about the inhibition [35] of the same molecule?
Answer: The inhibition was “Active”.

Question: What about the inhibition [36] of the same molecule?
Answer: Its inhibition is “Active”.

Question: And the inhibition [37]?
Answer: The inhibition was “Active”.
